PGC1a Ac signal: raises PGC1a acetylation signal in U2OS cells; hit rate 0.21% among 350,000; activation, % at 15.6 µM; U2OS PGC1a acetylation AlphaScreen, overnight; AID 651723;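 active means every replicate reaching activation of at least 50%, whatever the mean replicate activation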;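 further: hits raise the AlphaScreen acetylation signal above neutral controls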
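detection = AlphaScreen lysate read | assay system = U2OS cells expressing flag-PGC1a plus GCN5 | input = 7000 cells/well | dosing = one concentration | times = compound overnight at 37 °C, each detection step 1 h RT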
An asterisk follows results filed as active. The list is a sample of the results.

SMILES	PGC1a Ac signal
NC(=O)c1sc2nc3c(c(-c4cccs4)c2c1N)CCCCC3	-44
CCN(CC)S(=O)(=O)c1ccc(C(=O)N(c2ccccc2)C2C=CS(=O)(=O)C2)cc1 (stereo not drawn)	-46
C=CCSc1nc2ccccc2n1C(=O)/C=C/c1cc(OC)c(OC)c(OC)c1	527*
COc1ccc(C(=O)Nc2cc(Cl)ccc2-n2cncn2)c(OC)c1OC	-47
O=C(c1ccc(N2CCCC2=O)cc1)N1CCCCCC1	-42
CC(=O)n1nc2nc(C)cc(C)c2c1N	-41
COc1ccc(C)cc1NS(=O)(=O)c1ccc(NC(=O)CN(c2cc([N+](=O)[O-])ccc2C)S(C)(=O)=O)cc1	474*
CCCCCCCCCCCCS[C@H]1CS(=O)(=O)C[C@@H]1O	-43
O=C(CNC(=O)c1sc2ccccc2c1Cl)NCc1ccccc1	-52
O=C(Nc1ccc(N2CCN(C(=O)c3ccccc3)CC2)cc1)c1ccc([N+](=O)[O-])o1	122*
O=C(CC1CC1)N[C@@H]1CC[C@@H](CCNS(=O)(=O)c2ccc(Cl)cc2)O[C@@H]1CO	-56
Cc1ccc(-c2[nH]ncc2/C=C(\C#N)C(=O)NC2CCCCC2)cc1	-41
N=c1n(Cc2ccccc2)c2ccccc2n1CC(O)COc1ccc(Cl)cc1Cl (stereo not drawn)	-44
CCn1cc(C(=O)NCc2cccnc2)c2cc(OC)c(OC)cc2c1=O	-45
COc1ccc(S(=O)(=O)N(C)C[C@@H]2Oc3cc(C#CC4CC4)ccc3S(=O)(=O)N([C@@H](C)CO)C[C@@H]2C)cc1	136*
C[C@H]1CN([C@@H](C)CO)C(=O)CCCn2nncc2CO[C@@H]1CN(C)C(=O)Nc1ccc2c(c1)OCO2	-49
C=CCn1cccc(/C=C/C(=O)c2ccc(C(C)(C)C)cc2)c1=S	-53
CCOC(=O)C1=CC[C@@H](c2ccc(OC)cc2)N(S(=O)(=O)c2ccc(C)cc2)[C@H]1CC	90*
Cn1c(=O)c2cc(S(=O)(=O)NCCC(=O)NCc3ccccc3Cl)ccc2n(C)c1=O	-47
N#Cc1ccc(Cn2c(=O)c(C#N)c3n(c2=O)CCC3)cc1	-47
O=C(CSc1nc2ccccc2c(=O)n1CC1CCCO1)N1CCN(c2ccccc2)CC1 (stereo not drawn)	-42
C[C@@H]1CN([C@@H](C)CO)C(=O)c2cc(C3=CCCC3)cnc2O[C@@H]1CN(C)C(=O)Nc1cccc(F)c1	131*
COC(=O)[C@]1(Cc2ccccc2)N=C(c2ccc(OCCCO)cc2)O[C@@H]1c1ccccc1CN=[N+]=[N-]	101*
CO[C@@H]1CN(C)C(=O)c2cc(NC(=O)c3ccc4c(c3)OCO4)ccc2OC[C@@H](C)N(CC2CC2)C[C@H]1C	-105
Cc1cc(S(=O)(=O)Nc2ccc3ccccc3c2)c(C)s1	58*
SMILES	PGC1a Ac signal
COCC(=O)Nc1ccc2c(c1)OC[C@@H](C)N(CCc1ccccc1)C[C@H](C)[C@H](OC)CN(C)C2=O	-46
Cc1cc(C)cc(N(CC(=O)NC2CC3CCC2C3)S(C)(=O)=O)c1 (stereo not drawn)	83*
COc1cc(C2Nc3cccc4cccc(c34)N2)cc(OC)c1OC(C)=O	-45
COc1ccc(NC(=O)N[C@@H]2CC[C@H](CCn3cc(-c4ccccc4F)nn3)O[C@@H]2CO)cc1	-48
Clc1ccccc1OCCCCN1CCCC1	-42
Cc1ccc(C(=O)N2CCN(c3ncccn3)CC2)cc1	-80
CC(C)c1ccc(/C=N/NC(=O)C2CCCC2)cc1	-46
C[C@@H]1CN([C@@H](C)CO)S(=O)(=O)c2ccc(-c3ccc(F)cc3)cc2O[C@H]1CN(C)C(=O)C1CCCCC1	-64
COc1ccc2nc3cc(Cl)ccc3c(Nc3cc(CN4CCCC4)c(O)c(CN4CCCC4)c3)c2n1	-72
C/C(=N\Nc1nc(C)cc(=O)[nH]1)C1CC1	-41
O=C(COc1ccccc1Cl)Nc1ccc(Cl)cn1	98*
COc1ccc(Cn2nnnc2C(C(C)C)N(Cc2ccco2)Cc2cccs2)cc1 (stereo not drawn)	56*
Cc1ccc(C(=O)Cn2c(C(=O)OCCO)cc3ccccc32)cc1	65*
C[C@H](CO)N1C[C@H](C)[C@H](CN(C)C(=O)NC2CCCCC2)Oc2cc(C#Cc3cccc(F)c3)ccc2S1(=O)=O	-48
COc1ccccc1C(=O)/C=C/c1ccc(N2CCCCC2)c([N+](=O)[O-])c1	187*
OC[C@H]1O[C@@H](n2cnc3c(NCc4ccco4)ncnc32)[C@H](O)[C@@H]1O	72*
CCOc1nc(NC(=O)NS(=O)(=O)c2ccccc2F)nc(-c2ccccc2)n1	-50
COc1ccc(S(=O)(=O)N(C)C[C@@H]2Oc3ccc(NS(=O)(=O)c4cn(C)cn4)cc3C(=O)N([C@H](C)CO)C[C@@H]2C)cc1	-53
Cc1noc(C)c1S(=O)(=O)N(C)C[C@H]1Oc2ccc(NC(=O)Nc3ccccc3)cc2CC(=O)N([C@H](C)CO)C[C@H]1C	-56
O=c1[nH]nc(-c2ccc(NCCCO)c([N+](=O)[O-])c2)c2ccccc12	-59
OC[C@H]1[C@@H](c2ccc(C#CC3CCCC3)cc2)[C@@H]2CN(CCC(F)(F)F)CCCCN12	60*
O=C(Nc1nc2c(s1)CN(Cc1ccccc1)CC2)c1c(F)cccc1F	-41
O=c1oc(-c2ccccc2)nc2sc3c(c12)CCC3	-42
CC(C)C12CN3CC(C(C)C)(CN(C1)C3c1ccc3c(c1)OCO3)C2=O (stereo not drawn)	80*
CCCCS(=O)(=O)/C=C\C=C/S(=O)(=O)CCCC	-97
SMILES	PGC1a Ac signal
COc1ccccc1/C=C1\SC(=S)N(CCC(=O)NCCCn2ccnc2)C1=O	121*
C[C@H]1CN([C@@H](C)CO)S(=O)(=O)c2ccc(C3=CCCC3)cc2O[C@@H]1CN(C)C	-59
Cc1nn(CC(=O)Nc2ccc(C(C)C)cc2)c(C)c1[N+](=O)[O-]	-43
CC(=O)Nc1ccc(Oc2sc(C(=O)c3ccccc3)c(N)c2C#N)cc1	-22
Cc1ccccc1OCC(O)CNC1CCC(NCC(O)COc2ccccc2C)CC1 (stereo not drawn)	88*
Fc1cccc(CN2C[C@@H]3N[C@H](C2)[C@@H]3c2ccc(-c3cccc(F)c3)cc2)c1	-99
O=C(CN1C(=O)C2C3CC(C(Br)C3Br)C2C1=O)OCC(=O)c1cccc([N+](=O)[O-])c1 (stereo not drawn)	-76
CC(C)C(=O)Nc1ccc(NC(=O)c2ccc([N+](=O)[O-])cc2Cl)cc1	-52
COc1cc(CN2CCN(Cc3ccccc3C(F)(F)F)CC2)cc(OC)c1OC	-63
COC(=O)[C@]1(Cc2ccccc2)N=C(c2ccc(OCCCO)cc2)O[C@@H]1c1ccccc1	77*
C[C@H]1CN([C@@H](C)CO)S(=O)(=O)c2ccc(C#CC3CCCCC3)cc2O[C@@H]1CN(C)Cc1cccnc1	-64
N#C[C@@H]1[C@@H](c2ccc(-c3ccccc3)cc2)[C@@H](CO)N1C(=O)Cc1ccncc1	-63
CC(=O)c1ccc(NC(=O)c2ccc([N+](=O)[O-])o2)cc1	101*
O=C(c1cccc(N2C(=O)C3C4C=CC(C4)C3C2=O)c1)N1CCCc2ccccc21 (stereo not drawn)	-42
CCN1CCN(Cc2ccc(NC(=O)c3ccc(C)c(NC(=O)c4c[nH]c5cc(C(F)(F)F)ccc5c4=O)c3)cc2C(F)(F)F)CC1	-78
COc1ccc2nc(N3CCCC(C(=O)NCCCN4CCN(C)CC4)C3)sc2c1 (stereo not drawn)	-70
Oc1ccc(C2CNCCc3c2cc(O)c(O)c3Cl)cc1 (stereo not drawn)	-42
